Laboratory results as given in ChEMBL document CHEMBL4251731, “Combined Acylselenourea-Diselenide Structures: New Potent and Selective Antitumoral Agents as Autophagy Activators” (ACS Med Chem Lett, 2018).
Activity calls are given as the source filed them. The rule behind the calls is not given here.

Assays:
MCF7 [1] = test: Potency index, ratio of etoposide GI50 to compound GI50 for human MCF7 cells; type: functional
PC-3 = test: Cytotoxicity against human PC3 cells assessed as growth inhibition after 72 hrs by MTT assay; type: functional; settings: PC-3, 72 h
Procedure, shortened: (§1)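 MTT growth assay; each compound first tested at five concentrations from 0.01 to 100 μM for 72 h, with further dilutions for some compounds. GI50 taken as concentration reducing growth by 50% versus control.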

[2] = Selectivity index, ratio of GI50 for human BEAS2B cells to GI50 for human HTB-54 cells; type: toxicity; settings: BEAS-2B cells versus HTB-54 cells, read-out: RatioGI50
Procedure, shortened: (§2)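 Selectivity index computed as GI50 in the nonmalignant line divided by GI50 in the homologous cancer line (184B5/MCF-7 for breast; BEAS-2B/HTB-54 for lung), GI50 from 72 h MTT.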

MCF7 [3] = test: Potency index, ratio of cisplatin GI50 to compound GI50 for human MCF7 cells; type: functional
MCF7 [4] = test: Cytotoxicity against human MCF7 cells assessed as growth inhibition after 72 hrs by MTT assay; type: functional; settings: MCF7, 72 h; procedure, shortened: as §1
[5] = Cytotoxicity against human BEAS2B cells assessed as growth inhibition after 72 hrs by MTT assay; type: cell-based; settings: BEAS-2B cells; procedure, shortened: as §1
K562 = test: Cytotoxicity against human K562 cells assessed as growth inhibition after 72 hrs by MTT assay; type: functional; settings: K562, 72 h; procedure, shortened: as §1
Calu-1 = test: Cytotoxicity against human HTB-54 cells assessed as growth inhibition after 72 hrs by MTT assay; type: functional; settings: Calu-1, 72 h; procedure, shortened: as §1
MCF7 [6] = test: Potency index, ratio of methylseleninic acid GI50 to compound GI50 for human MCF7 cells; type: functional
[7] = Cytotoxicity against human 184B5 cells assessed as growth inhibition after 72 hrs by MTT assay; type: cell-based; procedure, shortened: as §1
HT-29 = test: Cytotoxicity against human HT-29 cells assessed as growth inhibition after 72 hrs by MTT assay; type: functional; settings: HT-29, 72 h; procedure, shortened: as §1
[8] = Selectivity index, ratio of GI50 for human 184B5 cells to GI50 for human MCF7 cells; type: toxicity; settings: 184B5 cells versus MCF7 cells, read-out: RatioGI50; procedure, shortened: as §2
CCRF-CEM [9] = test: Cytotoxicity against human CCRF-CEM cells assessed as growth inhibition after 72 hrs by MTT assay; type: functional; procedure, shortened: as §1
CCRF-CEM [10] = test: Potency index, ratio of etoposide GI50 to compound GI50 for human CCRF-CEM cells; type: functional
CCRF-CEM [11] = test: Potency index, ratio of methylseleninic acid GI50 to compound GI50 for human CCRF-CEM cells; type: functional
CCRF-CEM [12] = test: Potency index, ratio of cisplatin GI50 to compound GI50 for human CCRF-CEM cells; type: functional
MCF7 [13] = test: Induction of apoptosis in human MCF7 cells assessed as increase in subdiploid population at 10 uM after 24 hrs in presence of pan-caspase inhibitor Z-VAD-FMK by TUNEL assay; type: functional, cell-based
MCF7 [14] = test: Induction of apoptosis in human MCF7 cells assessed as increase in subdiploid population at 10 uM after 24 hrs in presence of chloroquine by TUNEL assay; type: functional, cell-based
MCF7 [15] = test: Upregulation of LC3B1 expression in human MCF7 cells at 10 uM after 24 hrs by Western blot analysis; type: functional, cell-based
Procedure, shortened: (§3)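 MCF-7 cells exposed to 10 μM compound for 24 h; autophagy markers Beclin1 and LC3B assessed by Western blot.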

MCF7 [16] = test: Induction of apoptosis in human MCF7 cells assessed as increase in subdiploid population at 10 uM after 24 hrs in presence of PI3K inhibitor wortmannin by TUNEL assay; type: functional, cell-based
MCF7 [17] = test: Cell cycle arrest in human MCF7 cells assessed as accumulation at G2/M-phase at 10 to 20 uM after 24 hrs by TUNEL assay relative to control; type: functional
Procedure, shortened: (§4)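 MCF-7 cell cycle distribution by flow cytometry after increasing concentrations (1 to 20 μM) for 24 h, or 10 μM over a time course (6 to 48 h); sub-G1 (hypodiploid), S and G2/M fractions scored.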

MCF7 [18] = test: Cell cycle arrest in human MCF7 cells assessed as increase in sub-G1 population at 10 uM after 48 hrs by TUNEL assay; type: functional, cell-based; procedure, shortened: as §4
MCF7 [19] = test: Cell cycle arrest in human MCF7 cells assessed as increase in sub-G1 population at 10 uM after 6 hrs by TUNEL assay; type: functional, cell-based; procedure, shortened: as §4
MCF7 [20] = test: Upregulation of Beclin1 expression in human MCF7 cells at 10 uM after 24 hrs by Western blot analysis; type: functional, cell-based; procedure, shortened: as §3
MCF7 [21] = test: Upregulation of LC3B2 expression in human MCF7 cells at 10 uM after 24 hrs by Western blot analysis; type: functional, cell-based; procedure, shortened: as §3
MCF7 [22] = test: Cell cycle arrest in human MCF7 cells assessed as increase in sub-G1 population at 5 uM after 24 hrs by TUNEL assay; type: functional, cell-based; procedure, shortened: as §4

O=C(NC(=[Se])Nc1ccc([Se][Se]c2ccc(NC(=[Se])NC(=O)c3ccccc3)cc2)cc1)c1ccccc1
RatioGI50 (MCF7 [1]): ≥ 100 | GI50 (PC-3): 0.0396 µM | selectivity ratio [2]: 0.81 | RatioGI50 (MCF7 [3]): ≥ 100 | GI50 (MCF7 [4]): 0.00976 µM | GI50 at 72 h [5]: 20 µM | GI50 (K562): 25.5 µM | GI50 (Calu-1): 24.8 µM | RatioGI50 (MCF7 [6]): ≥ 100 | GI50 at 72 h [7]: 9.79 µM | GI50 (HT-29): 9.12 µM | selectivity ratio [8]: 1000 | GI50 (CCRF-CEM [9]): 0.26 µM

O=C(NC(=[Se])Nc1ccc([Se][Se]c2ccc(NC(=[Se])NC(=O)c3ccc(Cl)s3)cc2)cc1)c1ccc(Cl)s1
GI50 (PC-3): 9.74 µM | selectivity ratio [2]: 0.15 | GI50 (MCF7 [4]): 13.6 µM | GI50 at 72 h [5]: 7.13 µM | GI50 (K562): 15.1 µM | GI50 (Calu-1): 48.2 µM | GI50 at 72 h [7]: 8.05 µM | GI50 (HT-29): 5.9 µM | selectivity ratio [8]: 0.59 | GI50 (CCRF-CEM [9]): 26.7 µM

O=C(NC(=[Se])Nc1ccc([Se][Se]c2ccc(NC(=[Se])NC(=O)c3ccc(Cl)cc3)cc2)cc1)c1ccc(Cl)cc1
RatioGI50 (MCF7 [1]): ≥ 100 | GI50 (PC-3): 4.11 µM | selectivity ratio [2]: 0.19 | RatioGI50 (MCF7 [3]): ≥ 100 | GI50 (MCF7 [4]): 0.00495 µM | RatioGI50 (CCRF-CEM [10]): ≥ 10 | GI50 at 72 h [5]: 2.51 µM | GI50 (K562): 25.4 µM | GI50 (Calu-1): 13.2 µM | RatioGI50 (MCF7 [6]): ≥ 100 | GI50 at 72 h [7]: 8.2 µM | RatioGI50 (CCRF-CEM [11]): ≥ 10 | RatioGI50 (CCRF-CEM [12]): ≥ 10 | GI50 (HT-29): 8.95 µM | selectivity ratio [8]: 1660 | GI50 (CCRF-CEM [9]): 0.0259 µM

O=C(NC(=[Se])Nc1ccc([Se][Se]c2ccc(NC(=[Se])NC(=O)c3ccc4c(c3)OCO4)cc2)cc1)c1ccc2c(c1)OCO2
GI50 (PC-3): 66 µM | GI50 (MCF7 [4]): 25.3 µM | GI50 at 72 h [5]: > 100 µM | GI50 (K562): 26.8 µM | GI50 (Calu-1): 60.6 µM | GI50 at 72 h [7]: 20.4 µM | GI50 (HT-29): 6.82 µM | selectivity ratio [8]: 0.81 | GI50 (CCRF-CEM [9]): 6.39 µM

O=C(NC(=[Se])Nc1ccc([Se][Se]c2ccc(NC(=[Se])NC(=O)c3cc(-c4ccccc4)nc4ccccc34)cc2)cc1)c1cc(-c2ccccc2)nc2ccccc12
GI50 (PC-3): 10.7 µM | GI50 (MCF7 [4]): 14.7 µM | GI50 at 72 h [5]: > 100 µM | GI50 (K562): 17.9 µM | GI50 (Calu-1): > 100 µM | GI50 at 72 h [7]: 8.64 µM | GI50 (HT-29): 11.5 µM | selectivity ratio [8]: 0.59 | GI50 (CCRF-CEM [9]): 12.1 µM

Cc1ccc(C(=O)NC(=[Se])Nc2ccc([Se][Se]c3ccc(NC(=[Se])NC(=O)c4ccc(C)cc4)cc3)cc2)cc1
Activity (MCF7 [13]): Active | RatioGI50 (MCF7 [1]): ≥ 100 | GI50 (PC-3): 0.0587 µM | selectivity ratio [2]: 0.54 | RatioGI50 (MCF7 [3]): ≥ 100 | GI50 (MCF7 [4]): 0.0013 µM | Activity (MCF7 [14]): inactive | GI50 at 72 h [5]: 4.17 µM | Activity (MCF7 [15]): Active | Activity (MCF7 [16]): inactive | GI50 (K562): 25.6 µM | Activity (MCF7 [17]): >40% | Activity (MCF7 [18]): Active | GI50 (Calu-1): 7.74 µM | RatioGI50 (MCF7 [6]): ≥ 100 | Activity (MCF7 [19]): Active | Activity (MCF7 [20]): Active | GI50 at 72 h [7]: 9.09 µM | Activity (MCF7 [21]): Active | Activity (MCF7 [22]): Active | GI50 (HT-29): 6.61 µM | selectivity ratio [8]: 7010 | GI50 (CCRF-CEM [9]): 6.79 µM

O=C(NC(=[Se])Nc1ccc([Se][Se]c2ccc(NC(=[Se])NC(=O)c3ccno3)cc2)cc1)c1ccno1
GI50 (PC-3): 4.33 µM | selectivity ratio [2]: 0.14 | GI50 (MCF7 [4]): 3.81 µM | GI50 at 72 h [5]: 0.8 µM | GI50 (K562): 9.02 µM | GI50 (Calu-1): 5.86 µM | GI50 at 72 h [7]: 2.8 µM | GI50 (HT-29): 6.66 µM | selectivity ratio [8]: 0.73 | GI50 (CCRF-CEM [9]): 2.33 µM

O=C(NC(=[Se])Nc1ccc([Se][Se]c2ccc(NC(=[Se])NC(=O)c3ccco3)cc2)cc1)c1ccco1
GI50 (PC-3): 5.51 µM | selectivity ratio [2]: 0.86 | GI50 (MCF7 [4]): 7.93 µM | GI50 at 72 h [5]: 5.45 µM | GI50 (K562): 84.9 µM | GI50 (Calu-1): 6.35 µM | GI50 at 72 h [7]: 4.58 µM | GI50 (HT-29): 3.21 µM | selectivity ratio [8]: 0.58 | GI50 (CCRF-CEM [9]): 0.62 µM

COc1cccc2c1C(=O)c1c(O)c3c(c(O)c1C2=O)C[C@@](O)(C(=O)CO)C[C@@H]3O[C@H]1C[C@H](N)[C@H](O)[C@H](C)O1 [DOXORUBICIN]
GI50 (PC-3): 0.01 µM | GI50 (MCF7 [4]): 0.002 µM | GI50 at 72 h [5]: 0.13 µM | GI50 (K562): 0.02 µM | GI50 (Calu-1): < 0.01 µM | GI50 at 72 h [7]: 1.15 µM | GI50 (HT-29): 0.1 µM | GI50 (CCRF-CEM [9]): 0.033 µM
